The source made the active and inactive calls.
What was measured:
A549 [1] = assay: Induction of cell death in human A549 cells assessed as accumulation of Noxa at 10 uM after 48 hrs by immunoblot assay; format: functional, cell-based
Outline: (§1)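 A549 cells grown in normal or A375-conditioned medium, treated with 10 µM. Immunoblots probed poly-ubiquitin accumulation, p53 stabilization and Noxa induction.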

[2] = target: T1, Ubl carboxyl-terminal hydrolase 18 (Homo sapiens, UniProt Q9UMW8); assay: Inhibition of recombinant human USP18 (16 to 372 aa) expressed in Sf9 cells using ISG15-AMC as substrate preincubated for 30 mins before substrate addition measured after 60 mins by fluorescence assay
T1 sequence (Q9UMW8 whole entry): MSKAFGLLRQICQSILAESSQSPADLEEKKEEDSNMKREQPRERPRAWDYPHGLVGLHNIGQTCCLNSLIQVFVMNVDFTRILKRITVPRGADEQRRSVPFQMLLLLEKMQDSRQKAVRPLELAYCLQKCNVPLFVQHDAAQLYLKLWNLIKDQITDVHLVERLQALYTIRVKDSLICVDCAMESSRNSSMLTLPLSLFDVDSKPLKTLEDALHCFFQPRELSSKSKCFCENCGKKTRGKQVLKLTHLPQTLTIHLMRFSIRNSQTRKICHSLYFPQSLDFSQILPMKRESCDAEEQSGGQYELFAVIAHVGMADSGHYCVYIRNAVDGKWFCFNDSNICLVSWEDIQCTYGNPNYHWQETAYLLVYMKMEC

[3] = Cytotoxicity against human Hep3B cells after 48 hrs by resazurin assay; format: functional, cell-based, Hep 3B2
[4] = Cytotoxicity against human U87MG cells after 48 hrs by resazurin assay; format: functional, cell-based, U-87MG ATCC; conditions: U-87 MG
Outline: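 U87MG glioblastoma cells treated with compounds; viability read by resazurin 48 h after treatment. IC50 from triplicate experiments, reported as mean and s.d.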

A549 [5] = assay: Induction of cell death in human A549 cells at 2.5 to 10 uM after 48 hrs by trypan blue assay; format: functional, cell-based
Outline: (§2)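 A549 or A375 cells treated 48 h with 2.5–10 µM. Cell death was scored by trypan blue exclusion as a function of concentration.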

A-375 [6] = assay: Induction of cell death in human A375 cells at 2.5 to 10 uM after 48 hrs by trypan blue assay; format: functional, cell-based; outline: as §2
[7] = target: T2, Ubl carboxyl-terminal hydrolase 18 (Homo sapiens) (UniProt Q9UMW8); assay: Inhibition of USP18 (unknown origin) expressed in human A549 cells coexpressing ISG15-GFP assessed as reduction in free GFP at 2.5 to 10 uM after 24 hrs by immunoblot assay; format: cell-based
T2 sequence (whole entry): T1 sequence (Q9UMW8 whole entry)

U-87MG ATCC = assay: Induction of cell death in human U87MG cells at 4.2 to 18.4 uM after 24 hrs by trypan blue assay in presence of zVAD-fmk; format: functional, cell-based
A549 [8] = assay: Cytotoxicity against human A549 cells after 48 hrs by resazurin assay; format: functional, cell-based; conditions: A549, 48 h
[9] = target: T3, Ubiquitin carboxyl-terminal hydrolase 2 (Homo sapiens) (UniProt O75604); assay: Inhibition of USP2 catalytic domain (unknown origin) expressed in bacteria using Ub-AMC as substrate preincubated for 30 mins before substrate addition measured after 60 mins by fluorescence assay
T3 sequence (whole entry): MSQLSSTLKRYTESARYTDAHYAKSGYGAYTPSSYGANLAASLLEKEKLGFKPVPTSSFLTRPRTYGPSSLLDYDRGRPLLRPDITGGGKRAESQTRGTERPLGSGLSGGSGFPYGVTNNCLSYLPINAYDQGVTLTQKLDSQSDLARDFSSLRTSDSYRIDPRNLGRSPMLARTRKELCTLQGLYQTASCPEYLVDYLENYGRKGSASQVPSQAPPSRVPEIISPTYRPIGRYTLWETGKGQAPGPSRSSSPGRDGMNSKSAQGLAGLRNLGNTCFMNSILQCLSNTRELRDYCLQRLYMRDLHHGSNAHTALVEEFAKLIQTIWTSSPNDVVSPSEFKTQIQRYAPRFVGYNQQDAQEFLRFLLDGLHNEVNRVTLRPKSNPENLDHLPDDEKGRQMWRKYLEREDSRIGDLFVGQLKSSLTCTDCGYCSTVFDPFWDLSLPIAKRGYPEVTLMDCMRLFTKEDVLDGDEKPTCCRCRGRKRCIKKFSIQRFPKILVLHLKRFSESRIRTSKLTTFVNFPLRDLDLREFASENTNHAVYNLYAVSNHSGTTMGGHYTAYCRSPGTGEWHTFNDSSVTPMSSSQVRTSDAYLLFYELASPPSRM
Outline: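 Purified isopeptidase activity was measured with ubiquitin-AMC as fluorogenic substrate; IC50 was derived from inhibition.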

A-375 [10] = assay: Induction of cell death in human A375 cells assessed as accumulation of poly-ubiquitinated proteins at 10 uM after 24 hrs by immunoblot assay; format: functional, cell-based
A-375 [11] = assay: Induction of cell death in human A375 cells assessed as Noxa induction at 10 uM after 24 hrs by immunoblot assay; format: functional, cell-based
A549 [12] = assay: Induction of cell death in human A549 cells assessed as accumulation of poly-ubiquitinated proteins at 10 uM after 48 hrs by immunoblot assay; format: functional, cell-based; outline: as §1
A-375 [13] = assay: Induction of cell death in human A375 cells assessed as stabilization of p53 at 10 uM after 24 hrs by immunoblot assay; format: functional, cell-based
A549 [14] = assay: Induction of cell death in human A549 cells assessed as accumulation of p53 at 10 uM after 48 hrs by immunoblot assay; format: functional, cell-based; outline: as §1
A549 [15] = assay: Induction of cell death in human A549 cells assessed as accumulation of Noxa at 1 to 5 uM after 24 hrs by immunoblot assay; format: functional, cell-based
Outline: (§3)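 A549 cells dosed at three levels (2.5, 5, 10 µM or 1, 2.5, 5 µM depending on inhibitor); lysates made after 24 h. Immunoblots probed poly-ubiquitin, p53 and Noxa, quantified by densitometry; mean of two experiments.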

A549 [16] = assay: Induction of cell death in human A549 cells at 10 uM after 24 to 72 hrs by trypan blue assay; format: functional, cell-based
Outline: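 A549 cells given 10 µM for 24–72 h. Cell death was scored by trypan blue at each time point.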

HT-29 = assay: Induction of cell death in human HT-29 cells at 2.5 to 10 uM after 48 hrs by trypan blue assay; format: functional, cell-based
[17] = Cytotoxicity against human MIAPaCa2 cells after 48 hrs by resazurin assay; format: functional, cell-based; conditions: MIA PaCa-2, 48 h
U-87 MG = assay: Induction of apoptosis in human U87MG cells assessed as caspase activation at 0.6 to 10 uM after 24 hrs by rhodamine-based fluorescence assay; format: functional, cell-based; conditions: U-87MG ATCC
Outline: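 U87MG or T98G cells exposed 24 h to the listed concentrations. Caspase activity was read as relative fluorescence units from the rhodamine 110 bis-(N-Z-L-aspartyl-L-glutamyl-L-valyl-aspartic acid amide) fluorogenic substrate.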

T98G [18] = assay: Induction of necrosis in human T98G cells at 0.6 to 10 uM after 24 hrs by trypan blue assay; format: functional, cell-based
Outline: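 T98G cells exposed 24 h to the listed concentrations. Cell death was scored as percent of trypan blue-positive cells.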

T98G [19] = assay: Induction of cell death in human T98G cells at 4.2 to 18.4 uM after 24 hrs by trypan blue assay in presence of zVAD-fmk; format: functional, cell-based
A549 [20] = assay: Induction of cell death in human A549 cells assessed as accumulation of poly-ubiquitinated proteins at 2.5 to 10 uM after 24 hrs by immunoblot assay; format: functional, cell-based; outline: as §3

O=C1/C(=C/c2ccc([N+](=O)[O-])cc2)CC(O)C/C1=C\c1ccc([N+](=O)[O-])cc1 (stereo not drawn)
35.2 µM: IC50 [17]
active: Activity (A549 [1]) | Activity (A549 [5]) | Activity (A-375 [6]) | inhibition [7] | Activity (U-87MG ATCC) | Activity (A-375 [10]) | Activity (A-375 [11]) | Activity (A549 [12]) | Activity (A-375 [13]) | Activity (A549 [14]) | Activity (A549 [15]) | Activity (A549 [16]) | Activity (HT-29) | Activity (U-87 MG) | Activity (T98G [18]) | Activity (A549 [20])
16 µM: IC50 (A549 [8])
8.5 µM: IC50 [3]
21.2 µM: IC50 [2]
inactive: inhibition [9] | Activity (T98G [19])
4.62 µM: IC50 [4]
